Experimental data taken from publication PMC8458982 (The Journal of Biological Chemistry, 2021).
Numbering of substitutions follows the chain as printed.

Tests used:
Type in all cases: cell-based
human TRPC6 (hTRPC6-WT) = human TRPC6 (hTRPC6-WT) (Homo sapiens, UniProt Q9Y210); assay: whole-cell patch-clamp, hTRPC6-WT expressed in HEK293 cells
In short: (§1)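 Transiently transfected HEK293 cells expressing mouse or human TRPC6 WT, or sequence-verified mouse point mutants, recorded 24–48 h post-transfection. Conventional whole-cell clamp at −60 mV and 23 °C, gap-free; test compound applied by Y-tube. Pipette: CsCl/HEPES/BAPTA, 400 nM free Ca2+, pH 7.2. Bath: NaCl-based, 2 mM CaCl2, pH 7.4. EC50 from Hill fit of concentration–current data. Mutant screen used current ratios (10/5 μM or 3/1 μM). At least 3 transfection batches.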

mTRPC6 mutant ^mE671C = target: T1, mTRPC6 mutant ^mE671C (Mus musculus, UniProt Q61143, E671C); assay: whole-cell patch-clamp, mTRPC6 mutant E671C
T1 sequence (Q61143 1-930 E671C): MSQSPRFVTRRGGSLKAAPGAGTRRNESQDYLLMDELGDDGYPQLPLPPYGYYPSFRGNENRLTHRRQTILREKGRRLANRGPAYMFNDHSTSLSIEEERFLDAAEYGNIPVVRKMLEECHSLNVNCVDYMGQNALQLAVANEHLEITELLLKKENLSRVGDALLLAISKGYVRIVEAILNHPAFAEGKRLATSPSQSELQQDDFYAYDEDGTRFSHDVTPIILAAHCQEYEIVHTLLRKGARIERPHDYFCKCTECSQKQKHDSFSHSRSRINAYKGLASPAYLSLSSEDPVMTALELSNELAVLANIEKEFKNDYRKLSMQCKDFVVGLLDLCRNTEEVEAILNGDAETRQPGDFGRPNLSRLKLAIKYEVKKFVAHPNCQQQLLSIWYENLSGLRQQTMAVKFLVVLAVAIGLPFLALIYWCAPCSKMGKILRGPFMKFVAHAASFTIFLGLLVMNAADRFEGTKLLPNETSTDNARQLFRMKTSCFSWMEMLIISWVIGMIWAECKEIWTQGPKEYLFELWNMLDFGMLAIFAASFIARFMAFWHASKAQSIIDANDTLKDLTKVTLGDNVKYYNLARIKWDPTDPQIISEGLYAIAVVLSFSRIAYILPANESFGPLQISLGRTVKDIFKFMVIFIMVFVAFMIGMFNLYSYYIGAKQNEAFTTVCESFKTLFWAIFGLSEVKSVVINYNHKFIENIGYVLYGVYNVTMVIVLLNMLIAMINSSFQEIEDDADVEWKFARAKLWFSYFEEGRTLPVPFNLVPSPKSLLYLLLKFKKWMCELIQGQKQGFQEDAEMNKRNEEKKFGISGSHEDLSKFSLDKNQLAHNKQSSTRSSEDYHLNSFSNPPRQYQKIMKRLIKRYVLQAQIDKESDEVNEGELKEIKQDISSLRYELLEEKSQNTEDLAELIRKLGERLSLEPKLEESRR
In short: as §1

mTRPC6 mutant ^mK675R = mTRPC6 mutant ^mK675R (Mus musculus, UniProt Q61143, K675R); assay: whole-cell patch-clamp, mTRPC6 mutant K675R
mTRPC6 mutant ^mK675R, sequence (Q61143 whole entry K675R): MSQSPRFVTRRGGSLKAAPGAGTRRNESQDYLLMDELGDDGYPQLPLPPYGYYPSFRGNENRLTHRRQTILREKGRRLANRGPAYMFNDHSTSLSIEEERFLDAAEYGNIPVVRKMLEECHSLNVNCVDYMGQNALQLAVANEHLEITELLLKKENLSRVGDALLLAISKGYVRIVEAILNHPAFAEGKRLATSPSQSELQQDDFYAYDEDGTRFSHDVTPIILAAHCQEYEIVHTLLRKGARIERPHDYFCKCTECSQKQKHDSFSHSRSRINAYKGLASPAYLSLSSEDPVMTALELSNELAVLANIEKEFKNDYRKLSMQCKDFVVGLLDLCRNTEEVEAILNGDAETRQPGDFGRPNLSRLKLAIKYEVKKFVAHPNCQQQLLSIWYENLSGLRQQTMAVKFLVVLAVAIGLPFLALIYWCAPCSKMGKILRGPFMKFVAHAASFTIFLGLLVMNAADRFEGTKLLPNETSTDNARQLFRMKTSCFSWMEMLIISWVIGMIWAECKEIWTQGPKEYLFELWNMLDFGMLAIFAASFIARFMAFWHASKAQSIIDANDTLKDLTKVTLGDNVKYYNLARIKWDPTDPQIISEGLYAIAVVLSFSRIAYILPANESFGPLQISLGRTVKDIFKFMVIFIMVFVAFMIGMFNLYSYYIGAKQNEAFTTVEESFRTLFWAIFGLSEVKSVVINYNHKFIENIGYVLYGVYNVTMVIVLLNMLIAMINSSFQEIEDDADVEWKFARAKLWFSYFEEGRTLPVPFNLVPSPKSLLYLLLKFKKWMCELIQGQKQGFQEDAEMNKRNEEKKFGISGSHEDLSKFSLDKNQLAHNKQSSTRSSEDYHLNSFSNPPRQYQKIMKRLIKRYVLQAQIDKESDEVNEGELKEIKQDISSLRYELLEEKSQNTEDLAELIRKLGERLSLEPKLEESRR
In short: as §1

mTRPC6 mutant ^mE700A = mTRPC6 mutant ^mE700A (Mus musculus, UniProt Q61143, E700A); assay: whole-cell patch-clamp, mTRPC6 mutant E700A; conditions: saturated agonist
mTRPC6 mutant ^mE700A, sequence (Q61143 whole entry E700A): as the sequence (Q61143 whole entry K675R) above, with R675K, E700A counted along it
In short: as §1

hTRPC6 mutant ^hN702Q = hTRPC6 mutant ^hN702Q (Homo sapiens, UniProt Q9Y210, N702Q); assay: whole-cell patch-clamp, hTRPC6 mutant N702Q
hTRPC6 mutant ^hN702Q, sequence (Q9Y210 whole entry N702Q): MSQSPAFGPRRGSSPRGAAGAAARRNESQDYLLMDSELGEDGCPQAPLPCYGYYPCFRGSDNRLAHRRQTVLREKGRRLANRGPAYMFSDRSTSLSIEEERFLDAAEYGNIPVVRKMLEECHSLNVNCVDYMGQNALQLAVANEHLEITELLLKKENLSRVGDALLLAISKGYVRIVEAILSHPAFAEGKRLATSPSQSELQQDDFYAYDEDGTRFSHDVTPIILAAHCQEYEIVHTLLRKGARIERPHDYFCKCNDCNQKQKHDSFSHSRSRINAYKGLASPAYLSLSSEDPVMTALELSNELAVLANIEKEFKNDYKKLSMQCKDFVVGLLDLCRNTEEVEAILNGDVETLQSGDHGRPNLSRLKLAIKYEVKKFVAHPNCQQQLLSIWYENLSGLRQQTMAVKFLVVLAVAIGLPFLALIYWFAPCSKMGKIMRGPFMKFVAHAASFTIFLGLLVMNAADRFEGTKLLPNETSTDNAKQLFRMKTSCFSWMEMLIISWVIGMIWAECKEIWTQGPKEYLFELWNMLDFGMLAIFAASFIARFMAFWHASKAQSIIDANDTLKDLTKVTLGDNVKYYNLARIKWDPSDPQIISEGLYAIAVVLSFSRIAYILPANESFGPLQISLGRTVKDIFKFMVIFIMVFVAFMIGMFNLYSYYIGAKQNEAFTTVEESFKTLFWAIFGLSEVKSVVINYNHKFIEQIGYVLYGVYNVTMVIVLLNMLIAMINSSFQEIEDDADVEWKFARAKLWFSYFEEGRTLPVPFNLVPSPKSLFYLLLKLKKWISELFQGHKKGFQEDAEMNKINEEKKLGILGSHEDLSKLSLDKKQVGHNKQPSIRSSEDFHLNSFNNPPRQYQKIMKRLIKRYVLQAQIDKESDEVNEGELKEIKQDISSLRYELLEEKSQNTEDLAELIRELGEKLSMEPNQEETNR

TRPC6 = target: T2, TRPC6 (Mus musculus, UniProt Q61143); assay: macro-patch recordings in outside-out and inside-out configurations
T2 sequence (Q61143 1-930): T1 sequence (Q61143 1-930 E671C) with C671E
In short: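 Excised outside-out or inside-out patches (macro-patch or single-channel) from transfected HEK293 cells, 24–48 h post-transfection, 23 °C. Polished borosilicate pipettes of 8–12 MΩ; holding potential −60 mV. Same solutions as whole-cell recordings (CsCl-based internal, 400 nM free Ca2+, pH 7.2; NaCl-based external, pH 7.4). Sampled at 50 kHz, 2 kHz filter, low-pass 300 Hz; unitary current and conductance measured.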

human TRPC6 (hTRPC6-WT), sequence (Q9Y210 whole entry): as the sequence (Q9Y210 whole entry N702Q) above, with Q702N counted along it

SMILES: CCOC(=O)N1CCC(c2cc(O)n3nc(C)c(-c4ccc(F)cc4)c3n2)CC1 [M085, Ethyl 4-(3-(4-fluorophenyl)-7-hydroxy-2-methylpyrazolo[1,5-a]pyrimidin-5-yl)piperidine-1-carboxylate]
- EC50 (human TRPC6 (hTRPC6-WT)): 2.94 ± 0.7 µM
- EC50 (mTRPC6 mutant ^mE671C): 23.3 ± 6.86 µM
- ratio of M085 activation current I10 μM/I5 μM (mTRPC6 mutant ^mE671C; ^mE671C (S2 pocket)): 4.16 ± 0.87
- Imax (maximal current density) (mTRPC6 mutant ^mE671C; ^mE671C, 100 μM agonist): 24.09 ± 4.53 pA/pF
- agonist-mediated activation after DTNB treatment (mTRPC6 mutant ^mE671C; mTRPC6^E671C, DTNB 2 mM): completely inhibited
- agonist current after DTT removal of TNB moiety (mTRPC6 mutant ^mE671C; mTRPC6^E671C, after DTNB then DTT 10 mM): partially “recovered”
- EC50 (mTRPC6 mutant ^mK675R): 6.9 ± 2.36 µM
- Imax (maximal current density) (mTRPC6 mutant ^mK675R; ^mK675R, 100 μM agonist): 8.26 ± 0.62 pA/pF
- agonist-induced current (mTRPC6 mutant ^mE700A): disappearance
- EC50 (hTRPC6 mutant ^hN702Q): 54.5 ± 6.53 µM
- current in inside-out configuration (TRPC6; 100 μM agonist, inside-out macro-patch): no currents were recorded
- current in outside-out configuration (TRPC6; 100 μM agonist, outside-out macro-patch): could be recorded
- cell membrane permeability (TRPC6; implied from inside-out/outside-out recordings): relatively low
